According to ChEMBL document CHEMBL4152290, “1H-Benzo[d]imidazoles and 3,4-dihydroquinazolin-4-ones: Design, synthesis and antitubercular activity” (Eur J Med Chem, 2018):
≈ marks a conversion by molar mass, not a printed value.

Assays:
Format in all cases: functional
[1] = test system: Mycobacterium tuberculosis; experiment: Antitubercular activity against Mycobacterium tuberculosis isolate CDCT28 harboring rpoB mutant gene after 7 days by resazurin dye based assay
In short: (§1)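 Resazurin microtiter MIC in 7H9 with 10% ADC. Two-fold dilutions from 1 mg/mL DMSO stocks span 25.0–0.05, 10.0–0.02 or 0.02–0.0004 µg/mL, with 2.5% DMSO final. Inoculum is bead-declumped culture grown in 7H9/10% OADC/0.05% Tween 80, diluted to OD600 0.006. Plates run 7 days at 37 °C, then 0.01% resazurin for 48 h. MIC is the lowest concentration preventing the blue-to-pink change. Three independent tests.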

[2] = test system: Mycobacterium tuberculosis; experiment: Antitubercular activity against multidrug-resistant Mycobacterium tuberculosis isolate CDCT10 harboring rpoB/katG mutant gene after 7 days by resazurin dye based assay; in short: as §1
[3] = test system: Mycobacterium tuberculosis; experiment: Antitubercular activity against multidrug-resistant Mycobacterium tuberculosis isolate CDCT16 harboring rpoB/katG/inhA mutant gene after 7 days by resazurin dye based assay; in short: as §1
[4] = test system: Mycobacterium tuberculosis; experiment: Antitubercular activity against isoniazid/ethambutol-resistant Mycobacterium tuberculosis isolate CDCT27 harboring katG mutant gene after 7 days by resazurin dye based assay; in short: as §1

## O=C(CSc1nc2ccccc2c(=O)[nH]1)NC1CCCCC1
[1]
  MIC: 0.5 µM (≈ 0.159 µg/mL)
[2]
  MIC: 0.5 µM (≈ 0.159 µg/mL)
[3]
  MIC: 0.97 µM (≈ 0.308 µg/mL)
[4]
  MIC: 0.25 µM (≈ 0.0794 µg/mL)

## CC1CCC(NC(=O)CSc2nc3ccccc3c(=O)[nH]2)CC1 (configuration not stated)
[1]
  MIC: 0.24 µM (≈ 0.0795 µg/mL)
[2]
  MIC: 0.24 µM (≈ 0.0795 µg/mL)
[3]
  MIC: 0.48 µM (≈ 0.159 µg/mL)
[4]
  MIC: 0.12 µM (≈ 0.0398 µg/mL)

## CC1CCCCC1NC(=O)CSc1nc2ccccc2c(=O)[nH]1 (configuration not stated)
[1]
  MIC: 1.9 µM (≈ 0.63 µg/mL)
[2]
  MIC: 0.95 µM (≈ 0.315 µg/mL)
[3]
  MIC: 3.9 µM (≈ 1.29 µg/mL)
[4]
  MIC: 0.96 µM (≈ 0.318 µg/mL)

## C[C@H]1CC[C@H](NC(=O)CSc2nc3ccccc3c(=O)[nH]2)CC1
[1]
  MIC: 0.12 µM (≈ 0.0398 µg/mL)
[2]
  MIC: 0.12 µM (≈ 0.0398 µg/mL)
[3]
  MIC: 0.24 µM (≈ 0.0795 µg/mL)
[4]
  MIC: 0.12 µM (≈ 0.0398 µg/mL)

## O=C(CSc1nc2ccccc2c(=O)[nH]1)NC1CCCCCC1
[1]
  MIC: 0.48 µM (≈ 0.159 µg/mL)
[2]
  MIC: 0.48 µM (≈ 0.159 µg/mL)
[3]
  MIC: 0.93 µM (≈ 0.308 µg/mL)
[4]
  MIC: 0.24 µM (≈ 0.0795 µg/mL)

## CC1CCCC(NC(=O)CSc2nc3ccccc3c(=O)[nH]2)C1 (configuration not stated)
[1]
  MIC: 0.93 µM (≈ 0.308 µg/mL)
[2]
  MIC: 0.94 µM (≈ 0.312 µg/mL)
[3]
  MIC: 0.9 µM (≈ 0.298 µg/mL)
[4]
  MIC: 0.24 µM (≈ 0.0795 µg/mL)

## O=C(CSc1nc2ccccc2c(=O)[nH]1)NCC1CCCCC1
[1]
  MIC: 0.93 µM (≈ 0.308 µg/mL)
[2]
  MIC: 0.93 µM (≈ 0.308 µg/mL)
[3]
  MIC: 0.93 µM (≈ 0.308 µg/mL)
[4]
  MIC: 0.48 µM (≈ 0.159 µg/mL)

## NNC(=O)c1ccncc1 [ISONIAZID]
[1]
  MIC: 2.84 µM (≈ 0.389 µg/mL)
[2]
  MIC: 45.6 µM (≈ 6.25 µg/mL)
[3]
  MIC: >729.2 µM
[4]
  MIC: 182.3 µM (≈ 25 µg/mL)
